From PMC11079110 (Heliyon, 2024)

Columns and labels:
human KMO = human KMO (Homo sapiens, UniProt O15229); test: Kinetics study; type: biochemical; conditions: Lineweaver-Burk plots, 0–40 μM compound, 0–20 μM L-Kyn
Outline: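 Human KMO was exposed to graded test compound concentrations across a range of L-Kyn concentrations. Reaction velocities were plotted as double reciprocals (Lineweaver-Burk). Inhibition type was assigned from how the x- and y-intercepts, reflecting Km and Vmax, shifted with inhibitor. Each condition was run in triplicate, and the experiments were repeated three times.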

KMO = conditions: read-out: IC50 (KMO inhibitor); cited from earlier work

human KMO, sequence (O15229 whole entry): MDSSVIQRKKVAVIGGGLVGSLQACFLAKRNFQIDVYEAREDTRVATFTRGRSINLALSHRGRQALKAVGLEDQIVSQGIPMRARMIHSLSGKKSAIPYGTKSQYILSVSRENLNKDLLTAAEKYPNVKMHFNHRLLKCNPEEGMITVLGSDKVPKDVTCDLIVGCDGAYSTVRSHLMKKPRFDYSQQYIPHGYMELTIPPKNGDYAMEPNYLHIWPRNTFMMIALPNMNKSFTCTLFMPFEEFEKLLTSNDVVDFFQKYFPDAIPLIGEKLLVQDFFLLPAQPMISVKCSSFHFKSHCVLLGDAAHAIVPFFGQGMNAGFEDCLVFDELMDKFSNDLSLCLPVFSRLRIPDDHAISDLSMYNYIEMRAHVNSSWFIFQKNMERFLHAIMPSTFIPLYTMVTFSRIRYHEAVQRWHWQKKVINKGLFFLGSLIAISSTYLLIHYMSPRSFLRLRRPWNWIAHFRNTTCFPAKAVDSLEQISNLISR

O=c1cc(-c2ccc(O)cc2)oc2cc(O)cc(O)c12 [Apigenin]
Inhibition type (human KMO): non-competitive inhibition
Inhibition type (human KMO; listed as apigenin): non-competitive inhibitors

Cc1ccc([C@@H](C)Oc2cc3onc(CCC(=O)O)c3cc2Cl)nn1 [GSK 366]
IC50 (KMO): 2.3 nM

COc1cc(O)c2c(=O)cc(-c3ccc(O)cc3)oc2c1 [Genkwanin]
Inhibition type (human KMO): non-competitive inhibition
Inhibition type (human KMO; listed as genkwanin): non-competitive inhibitors

O=C(O)[C@H]1C[C@@H]1C(=O)c1ccc(Cl)c(Cl)c1 [UPF-648]
IC50 (KMO): 20 nM
